Runt-SMMHC FRET = inhibitors of RUNX1 Runt–CBFb-SMMHC binding, primary screen, biochemical, FRET, Cerulean-Runt, Venus-CBFb-SMMHC, uHTS. AID 1434, 2008. Cerulean-Runt/Venus-CBFb-SMMHC FRET ratio 530/480, 1 h. inhibition, % at 20 µM. Runt-related transcription factor 1 (Homo sapiens) + Core-binding factor subunit beta …. hit rate 0.74% among 220,000;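 active = mean inhibition across duplicate retests at 20 µM reaching about 50%, limit read from the data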;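 note: 0% = DMSO wells and 100% = wells with excess untagged CBFb-SMMHC; inhibitors lower the FRET ratio by blocking Runt binding to CBFb-SMMHC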
RanGTP-Imp inh = inhibitors of RanGTP-importin-beta interaction, primary screen, biochemical, FRET, CFP-Ran, YFP-importin-beta, homogeneous | AID 2216, 2009 | cell-free CFP-Ran/YFP-importin-beta FRET ratio | inhibition, % (test concentration not listed) | hit rate 1.1% among 300,000 | Ran GTPase (GTP-bound) - importin-beta complex;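 active = more than half of the replicate wells show a fall in the fluorescence ratio signal beyond about 16%, limit read from the data, passing the limit was not always enough; inconclusive = exactly half of the replicate wells pass the set limit; inactive = fewer than half of replicates pass the limit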;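 note: 0% = DMSO wells and 100% = Ran loaded with GDP instead of GTP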
AI-2 QS modul = Vibrio harveyi AI-2 quorum sensing modulators, primary screen, JMH597 strain, luminescence/OD600 ratio | Vibrio harveyi JMH597 AI-2 luminescence/OD600 ratio, 9 h; stronger effect = lower value; strain lacks LuxN and CqsS sensors; 0 = neutral-control median | activity change, % at 7.5 µM | hit rate 0.4% among 300,000; in the data active = activity change below about -75%, passing the limit was not always enough; inconclusive = no clear call, values can overlap the other calls;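 note: luminescence divided by OD600 gain over 9 h not by final OD600 alone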
Wee1 degr inh = Wee1 degradation inhibitors, primary screen, cell-based, HeLa, Wee1K328M-luciferase, luminescence. HeLa Luc-Wee1K328M stability; 100% = proteasome inhibitor MG132 effect. reporter increase, % at 5 µM. hit rate 1.2% among 220,000. AID 1321, 2008;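 active = activation above the mean of all tested compounds plus 3 SD, set per screening run, cut at about 8.8% in these data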;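 note: cells exposed to compound for 20 h before luminescence read; 0% = DMSO alone and 100% = MG132 at 30 µM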
Target sequence (P30291 whole entry K328M): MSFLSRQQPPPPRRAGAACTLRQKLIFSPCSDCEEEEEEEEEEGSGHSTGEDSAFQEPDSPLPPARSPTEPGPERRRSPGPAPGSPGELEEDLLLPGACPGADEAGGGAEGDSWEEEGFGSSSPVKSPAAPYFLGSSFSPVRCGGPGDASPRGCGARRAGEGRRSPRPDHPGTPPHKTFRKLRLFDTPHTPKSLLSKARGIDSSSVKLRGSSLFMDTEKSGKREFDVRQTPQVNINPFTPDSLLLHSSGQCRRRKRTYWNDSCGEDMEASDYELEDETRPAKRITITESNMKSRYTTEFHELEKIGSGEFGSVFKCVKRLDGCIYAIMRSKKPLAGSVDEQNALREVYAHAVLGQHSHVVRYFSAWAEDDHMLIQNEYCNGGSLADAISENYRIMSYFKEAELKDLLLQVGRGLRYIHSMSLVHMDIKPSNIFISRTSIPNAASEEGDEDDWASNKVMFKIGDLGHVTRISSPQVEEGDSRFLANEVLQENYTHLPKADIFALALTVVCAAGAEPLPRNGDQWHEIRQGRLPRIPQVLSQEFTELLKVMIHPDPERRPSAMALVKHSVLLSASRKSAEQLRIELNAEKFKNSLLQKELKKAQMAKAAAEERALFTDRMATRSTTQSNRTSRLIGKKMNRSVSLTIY
proKLK7 act = proKLK7 zymogen activators, primary screen, biochemical, fluorescence intensity; activation, % at 7 µM; purified proKLK7, EDANS-DABCYL substrate fluorescence; 100% is mature enzyme control, 0% vehicle; AID 652039, 2013; hit rate 0.9% among 370,000; Kallikrein-7 (Homo sapiens), P49862;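 active = activation above the mean of all tested compounds plus 3 SD, computed per campaign excluding outliers beyond control limits, cut at about 13% in these data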
Runt-CBFb FRET = inhibitors of RUNX1 Runt–CBFb binding, primary screen, biochemical, FRET, Cerulean-Runt, Venus-CBFb, uHTS; inhibition, % at 20 µM; Cerulean-Runt/Venus-CBFb FRET ratio 530/480, 1 h; hit rate 0.46% among 220,000; AID 1496, 2009; Runt-related transcription factor 1 (Homo sapiens) + Core-binding factor subunit beta …;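 active = inhibition over about 50% at 20 µM in the single-dose screen, limit read from the data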;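 note: 0% = DMSO wells and 100% = excess unlabeled CBFb competitor control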
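Assay system: Cerulean-Runt domain / Medium: Tris 50 mM pH 7.5, KCl, K2SO4, 0.01% BSA / Timing: protein complex preformed 1 h, compound exposure 1 h, room temperature, dark / Measured by: FRET, excitation 422 nm, emission at 530 and 480 nm / Evaluation: loss of energy transfer signal / Control set: 5 µM unlabeled CBFb as full-inhibition high control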
Wee1 stab conf = Wee1 degradation inhibitors, confirmation, cell-based, HeLa, Wee1K328M-luciferase, luminescence, triplicate; shares compounds with Wee1 degr inh; HeLa Luc-Wee1K328M degradation; vehicle 0%, proteasome-blocked wells 100%; activation, % at 5 µM; hit rate 4% among 1,100; in the data active = activation above about 8.9%
RUNX1 CBFb TR = inhibitors of RUNX1 Runt–CBFb binding, biochemical, TR-FRET | inhibition, % at 20 µM | hit rate 20% among 480 | TR-FRET RUNX1 Runt domain-CBFb binding | shares compounds with Runt-CBFb FRET; in the data active = inhibition above about 40%
YIC FRET counter = YIC intramolecular FRET probe signal interference, dose response, counter-screen for RanGTP-importin-beta inhibitor project, biochemical, fluorescence FRET; shares compounds with RanGTP-Imp inh; Purified YIC probe, intramolecular FRET ratio YFP/CFP; IC50, µM; hit rate 40% among 1,000; AID 435026, 2010;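 active = fitted half-maximal inhibitory concentration no more than tenfold above the top dose tested; inconclusive = flat fit with 30 to 70% activity, or poor fit; inactive = half-maximal concentration beyond tenfold above the top dose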
proKLK7 act conf = proKLK7 zymogen activators, confirmation, biochemical, fluorescence intensity, triplicate. purified proKLK7, EDANS-DABCYL substrate fluorescence; scaled: vehicle 0, mature enzyme 100. hit rate 68% among 3,200. activation, % at 7 µM. AID 686949, 2013. shares compounds with proKLK7 act;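 active = activation, as change over the incubation, above the mean of all tested compounds plus 3 SD, cut at about 13% in these data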
EDANS interfere = EDANS-DABCYL substrate optical interference, artefact control for kallikrein-7 zymogen activator project, biochemical, fluorescence intensity, high throughput | shares compounds with proKLK7 act | no enzyme, 4 h; solvent 0%, active enzyme control 100% | activation, % at 7 µM | hit rate 80% among 3,200 | AID 686952, 2013;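 active = activation above the all-compound mean plus 3 SD, ignoring values outside control-based bounds, cut at about 4.8% in these data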;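 note: value is the 4 h activation minus the activation read at time zero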
* marks the source's active call; other numbers are inactive results; ? = inconclusive; . = no result shown. This is a sample that favours compounds with a hit; in the whole collection about 2.9% have one here.

SMILES	Runt-SMMHC FRET	RanGTP-Imp inh	AI-2 QS modul	Wee1 degr inh	proKLK7 act	Runt-CBFb FRET	others
O=c1[nH]c(=S)n(C2CC2)c(O)c1C=NCc1ccc(F)cc1	1.4	0.9	20.6	-0.8	-0.1	3.6
COc1ccc(CC(=O)N2C[C@H]3C[C@@H](C2)c2cccc(=O)n2C3)cc1	.	6.1	8.0	.	-0.6	.
CCOC(=O)c1c(N)n(CCCOC(=O)c2ccco2)c2nc3ccccc3nc12	116.0*	23.5*	13.4	0.1	39.2*	72.4*	RUNX1 CBFb TR=23.2;YIC FRET counter=23.8*;proKLK7 act conf=63.3*;EDANS interfere=63.9*
O=C(O)C(Br)CBr (stereo not given)	.	.	.	.	0.2	.
CN1CCN(c2ccc3c(c2)S(=O)(=O)c2ccccc2C3=O)CC1	.	-181.8	-6.5	.	19.8*	.	proKLK7 act conf=5.1;EDANS interfere=4.2*
O=C(C1CC(c2ccc(F)cc2)=NO1)N1CCC2(CC1)OCCO2 (stereo not given)	-0.8	3.1	14.7	2.4	0.8	-1.7
O=C(NC(=O)N1CCC2(CC1)OCCO2)c1ccc(Cl)cc1	-1.8	1.7	14.7	2.7	-0.2	-1.9
C=CCn1c(O)c(C(C)=NC2CC2)c(=O)[nH]c1=O	2.3	-2.8	10.7	5.7	-0.6	-2.1
COc1ccc(NC2=NC(C)(C)CS2)cc1	10.6	-3.1	15.8	16.2*	0.1	15.5	Wee1 stab conf=1.8
O=C(NCCO)c1nsnc1NCCCl	-6.6	-1.3	7.3	-1.8	-0.1	55.8*	RUNX1 CBFb TR=25.3
CCn1cc(CN2CCCC(C(=O)c3sccc3C)C2)cn1 (stereo not given)	0.3	-9.4	20.8	11.1*	-0.1	-0.8	Wee1 stab conf=0.5
C[C@]12CC[C@@H]3c4ccc(O)c(O)c4CC[C@H]3[C@@H]1CC[C@@H]2O	66.2*	?	26.0	1.9	0.6	54.5*	RUNX1 CBFb TR=51.9*
CCCCC(=O)N/N=C/c1c(O)n(CCc2ccccc2)c(=O)[nH]c1=O	0.0	2.4	13.6	20.5*	0.7	0.7	Wee1 stab conf=1.7
CCOC(=O)[C@]12Cc3cc(OC)ccc3[C@H]1N(CC(=O)OC)C(=O)c1cc(OC)ccc12	.	.	.	.	-0.1	.
C#C[C@]1(O)CC[C@H]2[C@@H]3CCC4=Cc5nc6nc7ccccc7n6cc5C[C@]4(C)[C@H]3CC[C@@]21C	.	.	.	.	-14.6	.
CC(C)C[C@H]1N=C(c2ccccc2)c2ccccc2N(CC(=O)NC(C)(C)C)C1=O	.	.	.	.	-0.2	.
CCC(=NCc1cccnc1)c1c(O)n(C2CCCCC2)c(=O)[nH]c1=O	-1.8	-0.5	6.6	1.8	0.1	0.2
Fc1ccc(CNCCc2ccccc2)cc1	-1.9	-6.2	18.9	-2.6	-0.3	-1.5
COCCCn1c(N)c(C(=O)OCCOC)c2nc3ccccc3nc21	116.1*	?	41.3	6.8	84.1*	81.0*	RUNX1 CBFb TR=25.0;proKLK7 act conf=71.3*;EDANS interfere=78.0*
CCCNC(=O)c1c(N)n(Cc2ccco2)c2nc3ccccc3nc12	58.7*	93.0*	11.9	4.4	.	52.4*	RUNX1 CBFb TR=22.7
O=S1(=O)CC2(N3CCOCC3)CCCCCCC21 (stereo not given)	1.0	?	6.3	-1.3	0.1	79.5*	RUNX1 CBFb TR=-9.7
COC(=O)C1(F)C(=O)NC(=O)NC1O (stereo not given)	.	.	.	.	-0.1	.
COCCOC(=O)c1c(N)n(Cc2ccc(OC)cc2)c2nc3ccccc3nc12	105.2*	8.5	24.6	-0.4	-46.9	51.6*	RUNX1 CBFb TR=30.9
O=C(NCCN1CCC2(CC1)C(=O)NCN2c1ccccc1)c1ccccc1F	.	.	.	.	-0.2	.
Cc1c(CC(=O)N2C[C@H]3C[C@@H](C2)c2cccc(=O)n2C3)c(=O)oc2cc(O)c(Cl)cc12	.	75.4*	-3.9	.	72.6*	.	proKLK7 act conf=59.5*;EDANS interfere=67.7*
CN(C)c1ccc(/C=C/[N+](=O)[O-])cc1	-48.4	-3.9	-9.4	-2.3	0.6	-19.0
C=CCN(CC#CCO)Cc1ccc(OC)cc1OC	.	.	.	.	0.6	.
CC1(O)CCC2C3CCC4=CC(=O)CCC4=C3C=CC21C (stereo not given)	.	.	.	.	14.2*	.	proKLK7 act conf=13.4*;EDANS interfere=23.1*
Cc1c(CCC(=O)N2C[C@H]3C[C@@H](C2)c2cccc(=O)n2C3)c(=O)oc2c(C)c(O)ccc12	.	.	.	.	84.4*	.	proKLK7 act conf=73.2*;EDANS interfere=77.6*
